In ChEMBL document CHEMBL5126601 (ACS Med Chem Lett, 2022):
Activity calls are given as the source filed them. No cut-off for these calls is given here.

Tests used:
Adenosine receptor A2a [1] = biological target: T1, Adenosine receptor A2a (Homo sapiens, UniProt P29274); test: Binding affinity to human wild type adenosine A2A receptor expressed in Expi293F cells assessed as inhibition constant taken from literature
Adenosine receptor A2a [2] = biological target: T1, Adenosine receptor A2a; test: Binding affinity to human wild type adenosine A2A receptor expressed in Expi293F cells assessed as dissociation constant by surface plasmon resonance assay
Adenosine receptor A1 [3] = biological target: T2, Adenosine receptor A1 (Homo sapiens, UniProt P30542); test: Binding affinity to human wild type adenosine A1 receptor expressed in Expi293F cells assessed as dissociation constant by surface plasmon resonance assay
T2 sequence (P30542 whole entry): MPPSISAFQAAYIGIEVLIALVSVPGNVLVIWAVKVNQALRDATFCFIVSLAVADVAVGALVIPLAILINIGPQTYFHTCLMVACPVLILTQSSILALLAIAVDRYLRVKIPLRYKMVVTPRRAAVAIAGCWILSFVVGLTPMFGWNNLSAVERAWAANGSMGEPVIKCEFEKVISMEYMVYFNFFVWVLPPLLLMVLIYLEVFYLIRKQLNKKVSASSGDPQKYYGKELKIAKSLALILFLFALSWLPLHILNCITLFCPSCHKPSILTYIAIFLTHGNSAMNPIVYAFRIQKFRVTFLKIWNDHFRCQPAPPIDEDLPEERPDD

Adenosine receptor A2b [4] = biological target: T3, Adenosine receptor A2b (Homo sapiens, UniProt P29275); test: Binding affinity to human wild type adenosine A2B receptor expressed in Expi293F cells assessed as dissociation constant by surface plasmon resonance assay
T3 sequence (P29275 whole entry): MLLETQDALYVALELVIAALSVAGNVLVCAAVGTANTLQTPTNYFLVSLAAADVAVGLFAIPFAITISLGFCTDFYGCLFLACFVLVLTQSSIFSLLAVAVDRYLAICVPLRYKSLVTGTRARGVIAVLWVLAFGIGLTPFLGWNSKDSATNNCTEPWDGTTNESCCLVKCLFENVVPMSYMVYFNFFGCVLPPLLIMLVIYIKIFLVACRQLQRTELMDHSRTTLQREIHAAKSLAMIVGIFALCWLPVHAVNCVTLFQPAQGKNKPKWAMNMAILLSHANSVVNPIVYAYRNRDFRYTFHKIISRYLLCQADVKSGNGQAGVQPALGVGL

Adenosine receptor A3 = biological target: T4, Adenosine receptor A3 (Homo sapiens, UniProt P0DMS8); test: (§1) Binding affinity to human wild type adenosine A3 receptor expressed in Expi293F cells assessed as dissociation constant by surface plasmon resonance assay
T4 sequence (P0DMS8 whole entry): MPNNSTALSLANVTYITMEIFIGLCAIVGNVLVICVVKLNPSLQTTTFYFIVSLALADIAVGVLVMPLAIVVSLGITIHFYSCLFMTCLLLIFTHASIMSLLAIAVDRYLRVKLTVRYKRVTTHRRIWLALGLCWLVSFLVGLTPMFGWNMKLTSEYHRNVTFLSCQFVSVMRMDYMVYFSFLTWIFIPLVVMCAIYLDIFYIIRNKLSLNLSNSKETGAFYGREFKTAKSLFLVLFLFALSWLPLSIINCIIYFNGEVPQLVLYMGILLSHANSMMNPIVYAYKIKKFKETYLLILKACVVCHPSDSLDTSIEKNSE

Adenosine receptor A2a [5] = biological target: T1, Adenosine receptor A2a; test: Antagonist activity at human adenosine A2A receptor expressed in HEK293T cells assessed as inhibition of EC20 concentration of NECA-induced cAMP accumulation at higher concentration by GloSensor cAMP accumulation assay; format: functional, cell-based; details: filed as antagonist
Summary of the method: (§2)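 HEK293T cells expressing A2A, GloSensor luciferase cAMP read-out; concentration–response curves run against EC20 NECA (3 nM). Data as % of maximum NECA response; mean ± SEM of at least three independent experiments in technical duplicate. Maximum tested concentration 0.63 mM where compound supply was limited; compounds also checked in cells lacking transfected A2A.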

Adenosine receptor A2b [6] = biological target: T3, Adenosine receptor A2b; test: Binding affinity to human wild type adenosine A2B receptor expressed in Expi293F cells assessed as affinity on-rate by surface plasmon resonance assay
[7] = biological target: T5, Adenosine receptor A2b (Homo sapiens) (UniProt P29275); test: Binding affinity to human wild type adenosine A2B receptor expressed in Expi293F cells assessed as affinity off-rate by surface plasmon resonance assay
T5 sequence (whole entry): T3 sequence (P29275 whole entry)

Adenosine receptor A2b [8] = biological target: T3, Adenosine receptor A2b; test: Binding affinity to human wild type adenosine A2B receptor expressed in Expi293F cells assessed as inhibition constant by surface plasmon resonance assay
[9] = biological target: T6, Adenosine receptor A1 (Homo sapiens) (UniProt P30542); test: Binding affinity to human wild type adenosine A1 receptor expressed in Expi293F cells assessed as affinity on-rate by surface plasmon resonance assay
T6 sequence (whole entry): T2 sequence (P30542 whole entry)

Adenosine receptor A2a [10] = biological target: T1, Adenosine receptor A2a; test: Antagonist activity at human adenosine A2A receptor expressed in HEK293T cells assessed as inhibition of EC20 concentration of NECA-induced cAMP accumulation by measuring fold change in potency by GloSensor cAMP accumulation assay; format: functional, cell-based; details: filed as antagonist
[11] = biological target: T6, Adenosine receptor A1 (Homo sapiens); test: Binding affinity to human wild type adenosine A1 receptor expressed in Expi293F cells assessed as affinity off-rate by surface plasmon resonance assay
[12] = biological target: T7, Adenosine receptor A3 (Homo sapiens) (UniProt P0DMS8); test: Binding affinity to human wild type adenosine A3 receptor expressed in Expi293F cells assessed as affinity off-rate by surface plasmon resonance assay
T7 sequence (whole entry): T4 sequence (P0DMS8 whole entry)

[13] = biological target: Glycogen synthase kinase-3 alpha (Homo sapiens, UniProt P49840); test: Inhibition of recombinant human GSKalpha
Chain of Glycogen synthase kinase-3 alpha (P49840 whole entry): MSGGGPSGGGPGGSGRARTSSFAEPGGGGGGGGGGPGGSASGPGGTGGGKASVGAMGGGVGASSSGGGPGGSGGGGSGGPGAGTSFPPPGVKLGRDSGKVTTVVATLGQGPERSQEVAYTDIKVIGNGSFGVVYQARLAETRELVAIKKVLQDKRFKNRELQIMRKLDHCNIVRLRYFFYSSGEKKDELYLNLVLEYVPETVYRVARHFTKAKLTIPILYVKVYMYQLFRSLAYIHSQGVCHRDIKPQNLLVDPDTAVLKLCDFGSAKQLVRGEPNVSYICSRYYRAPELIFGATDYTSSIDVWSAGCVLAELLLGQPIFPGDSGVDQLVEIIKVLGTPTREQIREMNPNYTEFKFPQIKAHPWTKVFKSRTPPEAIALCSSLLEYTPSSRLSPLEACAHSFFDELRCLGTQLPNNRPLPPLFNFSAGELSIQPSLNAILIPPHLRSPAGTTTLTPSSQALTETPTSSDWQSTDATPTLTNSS

[14] = biological target: T7, Adenosine receptor A3 (Homo sapiens); test: as §1
[15] = biological target: T7, Adenosine receptor A3 (Homo sapiens); test: Binding affinity to human wild type adenosine A3 receptor expressed in Expi293F cells assessed as affinity on-rate by surface plasmon resonance assay
Adenosine receptor A2a [16] = biological target: T1, Adenosine receptor A2a; test: Antagonist activity at human adenosine A2A receptor expressed in HEK293T cells assessed as inhibition of 500 nM NECA-induced cAMP accumulation by GloSensor cAMP accumulation assay; details: filed as antagonist
Adenosine receptor A2a [17] = biological target: T1, Adenosine receptor A2a; test: Antagonist activity at human adenosine A2A receptor expressed in HEK293T cells assessed as inhibition of EC20 concentration of NECA-induced cAMP accumulation at 0.63 mM by GloSensor cAMP accumulation assay; format: functional, cell-based; details: filed as antagonist
Summary of the method: as §2

Adenosine receptor A2b [18] = biological target: T3, Adenosine receptor A2b; test: Binding affinity to human wild type adenosine A2B receptor expressed in Expi293F cells assessed as affinity on-rate by surface plasmon resonance assay
HEK-293T = test: Effect on cAMP accumulation in HEK293T cells by GloSensor cAMP accumulation assay; format: functional, cell-based; details: Homo sapiens
Summary of the method: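 HEK293T cells transiently expressing the A2A receptor, with a GloSensor luciferase cAMP read-out. Compound concentration series were tested against NECA at EC80 (500 nM) or EC20 (3 nM), and for agonist activity alone. Cells lacking transfected A2A served as control. Responses are expressed as a percentage of the maximum NECA response, as mean ± SEM of at least three independent experiments in technical duplicate.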

Adenosine receptor A2a [19] = biological target: T1, Adenosine receptor A2a; test: Antagonist activity at human adenosine A2A receptor expressed in HEK293T cells assessed as inhibition of EC20 concentration of NECA-induced cAMP accumulation by GloSensor cAMP accumulation assay; format: functional, cell-based; details: filed as antagonist
Summary of the method: as §2

Adenosine receptor A2a [20] = biological target: T1, Adenosine receptor A2a; test: Allosteric modulator activity at human adenosine A2A receptor expressed in HEK293T cells assessed as stimulation of NECA-induced cAMP accumulation by GloSensor cAMP accumulation assay; format: functional, cell-based; details: filed as positive allosteric modulator
Summary of the method: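 GloSensor cAMP accumulation in HEK293T cells transiently expressing A2A; compound tested for modulation of NECA-stimulated cAMP (EC80 and EC20 NECA), concentrations up to 30 μM. Data as % of maximum NECA response; mean ± SEM of three to four experiments in at least duplicate.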

Adenosine receptor A1 [21] = biological target: T2, Adenosine receptor A1; test: Binding affinity to human wild type adenosine A1 receptor expressed in Expi293F cells assessed as affinity on-rate by surface plasmon resonance assay
Adenosine receptor A2a [22] = biological target: T1, Adenosine receptor A2a; test: Antagonist activity at human adenosine A2A receptor expressed in HEK293T cells assessed as inhibition of NECA-induced Gs short protein activation by TRUPATH assay; format: functional, cell-based

T1 sequence (P29274 whole entry): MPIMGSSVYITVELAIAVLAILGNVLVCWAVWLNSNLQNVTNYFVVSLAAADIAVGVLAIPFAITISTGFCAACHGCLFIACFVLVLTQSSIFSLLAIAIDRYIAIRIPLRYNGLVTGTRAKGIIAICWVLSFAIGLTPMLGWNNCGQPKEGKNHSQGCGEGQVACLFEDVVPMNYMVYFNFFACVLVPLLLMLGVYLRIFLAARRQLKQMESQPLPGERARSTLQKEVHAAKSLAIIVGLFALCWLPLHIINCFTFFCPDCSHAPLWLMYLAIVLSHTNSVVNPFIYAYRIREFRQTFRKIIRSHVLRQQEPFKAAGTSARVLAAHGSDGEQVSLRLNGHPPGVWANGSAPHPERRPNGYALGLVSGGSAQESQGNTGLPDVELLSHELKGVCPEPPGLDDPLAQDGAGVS

Structure (SMILES)	Kd (Adenosine receptor A2a [2]) [µM]	Kd (Adenosine receptor A1 [3]) [µM]	Kd (Adenosine receptor A2b [4]) [µM]	Kd (Adenosine receptor A3) [µM]	further results
Nc1nc(Nc2ccccc2)nc2c1ncn2[C@@H]1O[C@H](CO)[C@@H](O)[C@H]1O	0.0091				Ki (Adenosine receptor A2a [1]): 0.076 µM
CC(C)NC(=O)c1cc(-c2ccccc2)[nH]n1	49	70	196	80	Activity (Adenosine receptor A2a [5]): Active
N#Cc1c(N)nc(SCc2ncc[nH]2)c(C#N)c1-c1ccc(O)cc1			0.0782		ka (Adenosine receptor A2b [6]): 1.1 10^5/M/s; K [7]: 0.0086 s⁻¹; Ki (Adenosine receptor A2b [8]): 0.012 µM
Nc1nncc(-c2ccc(Br)cc2)n1	50	1.1			Activity (Adenosine receptor A2a [5]): Active
O=C(Nc1n[nH]c2nc(-c3ccco3)c(Br)cc12)C1CC1	0.56	2.12			K [9]: 4.25 10^4/M/s; Activity (Adenosine receptor A2a [10]): Active; K [11]: 0.09 s⁻¹; K [12]: 0.041 s⁻¹
Oc1ncnc2[nH]ncc12 [ALLOPURINOL]	77				
COc1cc(/C=N/Nc2ncnc3c2cnn3-c2ccccc2)ccc1O		1.21			IC50 [13]: 0.1 µM; K [9]: 5.33 10^4/M/s; Activity [14]: Active; Activity (Adenosine receptor A2a [10]): Active; K [11]: 0.06 s⁻¹; Activity [15]: Active; Activity (Adenosine receptor A2a [2]): Active
Fc1ccc(-c2nn3ccccc3c2-c2ccncc2)cc1 [GW434756X]	8.9	0.00605	0.28	0.74	Activity (Adenosine receptor A2a [16]): Active; K [9]: 1.63 10^6/M/s; Activity (Adenosine receptor A2a [17]): Active; K [11]: 0.01 s⁻¹; ka (Adenosine receptor A2b [6]): 1.52 10^5/M/s; ka (Adenosine receptor A2b [18]): 1.52 10^5/M/s; K [12]: 0.041 s⁻¹
CCNC(=O)[C@H]1O[C@@H](n2cnc3c(N)ncnc32)[C@H](O)[C@@H]1O					Activity (HEK-293T): Active
Nc1nc(N)nc(-c2ccccc2)n1 [BENZOGUANAMINE]	1.5	2.21	107	104	Activity (Adenosine receptor A2a [19]): Active
NC(=O)c1ncoc1-c1ccccc1	31.8				
Cn1c(=O)[nH]c2ccccc2c1=O	28.8	34.3	148	18.9	
Nc1nc(-c2ccccc2)ns1	130	51.7	60.7	50.7	
O=C1NC(=O)C(c2cccc(Cl)c2)=C1Nc1ccc(O)c(Cl)c1	0.11	2.21			Activity (Adenosine receptor A2a [16]): Active; K [9]: 1.21 10^5/M/s; Activity (Adenosine receptor A2a [10]): Active; K [11]: 0.27 s⁻¹
O=c1cc(NCc2ccccc2)nc2ccccn12	131	154	199	200	
O=C(NCc1ccccc1)c1ccc2nonc2c1	100	92	22	180	
O=C(Nc1ccccc1)Nc1ccccn1	50.9	41	43.3	52	
CS(=O)(=O)c1ccc(C(=O)Nc2cccc(Cl)c2)cc1	13.5	7.6	19.3	18	Activity (Adenosine receptor A2a [5]): Active
Nc1ccc2nnc(-c3ccccc3)n2n1	1.11	22.9	120	160	Activity (Adenosine receptor A2a [19]): Active
Nc1nc(N)c2nccnc2n1	9.6				
CC(C)n1ncc2cc(C(=O)NCc3ccco3)cnc21	210	27	80	400	
Nc1nsc(-c2ccc(Cl)cc2)n1	21.8	20.7	45	36.5	Activity (Adenosine receptor A2a [20]): Active; Activity (Adenosine receptor A2a [10]): Active
Cc1nn(-c2ccccc2)nc1C(N)=O	410	78	140	101	
O[C@H]1CC[C@H](Nc2nc(-c3ccccc3)nc3[nH]ccc23)CC1		0.00546			K [9]: 6.27 10^5/M/s; K [11]: 0.0034 s⁻¹; ka (Adenosine receptor A1 [21]): 6.27 10^5/M/s
Nc1nsc(-c2ccccc2)n1	139	122	108	102	
O=C(Nc1ccc2ccccc2n1)c1ccco1	40	59	123	56	IC50 (Adenosine receptor A2a [22]): 0.166 µM
